Laboratory results taken from ChEMBL document CHEMBL4334451, “Natural Alkaloid Berberine Activity against Pseudomonas aeruginosa MexXY-Mediated Aminoglycoside Resistance: In Silico and in Vitro Studies” (J Nat Prod, 2019).
Active and inactive are the calls of the source. The rule behind the calls is not given here.

Experiments:
Format in all cases: protein-complex assay
[1] = biological target: T1, MexXY/OprM (Pseudomonas aeruginosa (strain ATCC 15692 / DSM 22644 / CIP 104116 / JCM14847 / LMG 12228 / 1C / PRS 101 / PAO1)) (UniProt Q51487+Q9ZNG9+Q9ZNG8); assay: Inhibition of MexXY/OPRM in Pseudomonas aeruginosa C31 assessed as reduction in bacterial resistance to tobramycin by measuring tobramycin MIC at 80 ug/ml incubated for 24 to 48 hrs by broth microdilution method (reference value: 8 ug/ml)
[2] = biological target: T1, MexXY/OprM (Pseudomonas aeruginosa (strain ATCC 15692 / DSM 22644 / CIP 104116 / JCM14847 / LMG 12228 / 1C / PRS 101 / PAO1)); assay: Inhibition of MexXY/OPRM in Pseudomonas aeruginosa C54 assessed as reduction in bacterial resistance to tobramycin by measuring tobramycin MIC at 80 ug/ml incubated for 24 to 48 hrs by broth microdilution method (reference value: 32 ug/ml)
[3] = biological target: T1, MexXY/OprM (Pseudomonas aeruginosa (strain ATCC 15692 / DSM 22644 / CIP 104116 / JCM14847 / LMG 12228 / 1C / PRS 101 / PAO1)); assay: Inhibition of MexXY/OPRM in Pseudomonas aeruginosa C59 assessed as reduction in bacterial resistance to tobramycin by measuring tobramycin MIC at 80 ug/ml incubated for 24 to 48 hrs by broth microdilution method (reference value: 64 ug/ml)
[4] = biological target: T1, MexXY/OprM (Pseudomonas aeruginosa (strain ATCC 15692 / DSM 22644 / CIP 104116 / JCM14847 / LMG 12228 / 1C / PRS 101 / PAO1)); assay: Inhibition of MexXY/OPRM in Pseudomonas aeruginosa C61 assessed as reduction in bacterial resistance to tobramycin by measuring tobramycin MIC at 80 ug/ml incubated for 24 to 48 hrs by broth microdilution method (reference value: 64 ug/ml)
[5] = biological target: T1, MexXY/OprM (Pseudomonas aeruginosa (strain ATCC 15692 / DSM 22644 / CIP 104116 / JCM14847 / LMG 12228 / 1C / PRS 101 / PAO1)); assay: Inhibition of MexXY/OPRM in Pseudomonas aeruginosa C70 assessed as reduction in bacterial resistance to tobramycin by measuring tobramycin MIC at 80 ug/ml incubated for 24 to 48 hrs by broth microdilution method (reference value: 32 ug/ml)
[6] = biological target: T1, MexXY/OprM (Pseudomonas aeruginosa (strain ATCC 15692 / DSM 22644 / CIP 104116 / JCM14847 / LMG 12228 / 1C / PRS 101 / PAO1)); assay: Inhibition of MexXY/OPRM in Pseudomonas aeruginosa C104 assessed as reduction in bacterial resistance to tobramycin by measuring tobramycin MIC at 80 ug/ml incubated for 24 to 48 hrs by broth microdilution method (reference value: 32 ug/ml)
[7] = biological target: T1, MexXY/OprM (Pseudomonas aeruginosa (strain ATCC 15692 / DSM 22644 / CIP 104116 / JCM14847 / LMG 12228 / 1C / PRS 101 / PAO1)); assay: Inhibition of MexXY/OPRM in Pseudomonas aeruginosa AR51 assessed as reduction in bacterial resistance to tobramycin by measuring tobramycin MIC at 80 ug/ml incubated for 24 to 48 hrs by broth microdilution method (reference value: 16 ug/ml)
[8] = biological target: T1, MexXY/OprM (Pseudomonas aeruginosa (strain ATCC 15692 / DSM 22644 / CIP 104116 / JCM14847 / LMG 12228 / 1C / PRS 101 / PAO1)); assay: Inhibition of MexXY/OPRM in Pseudomonas aeruginosa C67 assessed as reduction in bacterial resistance to tobramycin by measuring tobramycin MIC at 80 ug/ml incubated for 24 to 48 hrs by broth microdilution method (reference value: 16 ug/ml)
[9] = biological target: T1, MexXY/OprM (Pseudomonas aeruginosa (strain ATCC 15692 / DSM 22644 / CIP 104116 / JCM14847 / LMG 12228 / 1C / PRS 101 / PAO1)); assay: Inhibition of MexXY/OPRM in Pseudomonas aeruginosa K767 assessed as bacterial growth up to 320 ug/ml incubated for 24 to 48 hrs by broth microdilution method
Procedure, shortened: (§1)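 Broth microdilution per CLSI, with P. aeruginosa ATCC 27853 as reference strain, in 2-fold dilution series. Plates were incubated at 37°C and read for visible growth at 24 and 48 h. Berberine stock was in 50% DMSO/50% methanol, with final DMSO kept near 1%. Berberine was tested at 10–320 µg/ml, alone or at a fixed level with serial tobramycin.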

[10] = biological target: T1, MexXY/OprM (Pseudomonas aeruginosa (strain ATCC 15692 / DSM 22644 / CIP 104116 / JCM14847 / LMG 12228 / 1C / PRS 101 / PAO1)); assay: Inhibition of MexXY/OPRM in Pseudomonas aeruginosa C6 assessed as bacterial growth up to 320 ug/ml incubated for 24 to 48 hrs by broth microdilution method
Procedure, shortened: (§2)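 Broth microdilution following CLSI guidelines, with P. aeruginosa ATCC 27853 as reference strain. Berberine was tested at 2-fold concentrations from 10 to 320 µg/ml, dissolved in 50% DMSO/50% methanol, with the top concentration set to keep final DMSO close to 1%. Plates were incubated at 37°C and read for visible growth at 24 and 48 h.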

[11] = biological target: T1, MexXY/OprM (Pseudomonas aeruginosa (strain ATCC 15692 / DSM 22644 / CIP 104116 / JCM14847 / LMG 12228 / 1C / PRS 101 / PAO1)); assay: Inhibition of MexXY/OPRM in Pseudomonas aeruginosa C25 assessed as bacterial growth up to 320 ug/ml incubated for 24 to 48 hrs by broth microdilution method; procedure, shortened: as §2
[12] = biological target: T1, MexXY/OprM (Pseudomonas aeruginosa (strain ATCC 15692 / DSM 22644 / CIP 104116 / JCM14847 / LMG 12228 / 1C / PRS 101 / PAO1)); assay: Inhibition of MexXY/OPRM in Pseudomonas aeruginosa C31 assessed as bacterial growth up to 320 ug/ml incubated for 24 to 48 hrs by broth microdilution method; procedure, shortened: as §2
[13] = biological target: T1, MexXY/OprM (Pseudomonas aeruginosa (strain ATCC 15692 / DSM 22644 / CIP 104116 / JCM14847 / LMG 12228 / 1C / PRS 101 / PAO1)); assay: Inhibition of MexXY/OPRM in Pseudomonas aeruginosa C52 assessed as bacterial growth up to 320 ug/ml incubated for 24 to 48 hrs by broth microdilution method; procedure, shortened: as §2
[14] = biological target: T1, MexXY/OprM (Pseudomonas aeruginosa (strain ATCC 15692 / DSM 22644 / CIP 104116 / JCM14847 / LMG 12228 / 1C / PRS 101 / PAO1)); assay: Inhibition of MexXY/OPRM in Pseudomonas aeruginosa C59 assessed as bacterial growth up to 320 ug/ml incubated for 24 to 48 hrs by broth microdilution method; procedure, shortened: as §2
[15] = biological target: T1, MexXY/OprM (Pseudomonas aeruginosa (strain ATCC 15692 / DSM 22644 / CIP 104116 / JCM14847 / LMG 12228 / 1C / PRS 101 / PAO1)); assay: Inhibition of MexXY/OPRM in Pseudomonas aeruginosa C60 assessed as bacterial growth up to 320 ug/ml incubated for 24 to 48 hrs by broth microdilution method; procedure, shortened: as §2
[16] = biological target: T1, MexXY/OprM (Pseudomonas aeruginosa (strain ATCC 15692 / DSM 22644 / CIP 104116 / JCM14847 / LMG 12228 / 1C / PRS 101 / PAO1)); assay: Inhibition of MexXY/OPRM in Pseudomonas aeruginosa C73 assessed as bacterial growth up to 320 ug/ml incubated for 24 to 48 hrs by broth microdilution method; procedure, shortened: as §2
[17] = biological target: T1, MexXY/OprM (Pseudomonas aeruginosa (strain ATCC 15692 / DSM 22644 / CIP 104116 / JCM14847 / LMG 12228 / 1C / PRS 101 / PAO1)); assay: Inhibition of MexXY/OPRM in Pseudomonas aeruginosa C86 assessed as bacterial growth up to 320 ug/ml incubated for 24 to 48 hrs by broth microdilution method; procedure, shortened: as §1
[18] = biological target: T1, MexXY/OprM (Pseudomonas aeruginosa (strain ATCC 15692 / DSM 22644 / CIP 104116 / JCM14847 / LMG 12228 / 1C / PRS 101 / PAO1)); assay: Inhibition of MexXY/OPRM in Pseudomonas aeruginosa C104 assessed as bacterial growth up to 320 ug/ml incubated for 24 to 48 hrs by broth microdilution method; procedure, shortened: as §2
[19] = biological target: T1, MexXY/OprM (Pseudomonas aeruginosa (strain ATCC 15692 / DSM 22644 / CIP 104116 / JCM14847 / LMG 12228 / 1C / PRS 101 / PAO1)); assay: Inhibition of MexXY/OPRM in Pseudomonas aeruginosa C61 assessed as reduction in bacterial resistance to tobramycin by measuring fold reduction in tobramycin MIC at 80 ug/ml incubated for 24 to 48 hrs by broth microdilution method
[20] = biological target: T1, MexXY/OprM (Pseudomonas aeruginosa (strain ATCC 15692 / DSM 22644 / CIP 104116 / JCM14847 / LMG 12228 / 1C / PRS 101 / PAO1)); assay: Inhibition of MexXY/OPRM in Pseudomonas aeruginosa C70 assessed as reduction in bacterial resistance to tobramycin by measuring fold reduction in tobramycin MIC at 80 ug/ml incubated for 24 to 48 hrs by broth microdilution method
[21] = biological target: T1, MexXY/OprM (Pseudomonas aeruginosa (strain ATCC 15692 / DSM 22644 / CIP 104116 / JCM14847 / LMG 12228 / 1C / PRS 101 / PAO1)); assay: Inhibition of MexXY/OPRM in Pseudomonas aeruginosa C86 assessed as reduction in bacterial resistance to tobramycin by measuring fold reduction in tobramycin MIC at 80 ug/ml incubated for 24 to 48 hrs by broth microdilution method
Procedure, shortened: (§3)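 Tobramycin MIC by CLSI broth microdilution at 37°C, read at 24 and 48 h, with and without a fixed berberine concentration selected from checkerboard assays. Berberine stock was in 50% DMSO/50% methanol, final DMSO about 1%. A 2-fold decrease in tobramycin MIC was scored as synergy.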

[22] = biological target: T1, MexXY/OprM (Pseudomonas aeruginosa (strain ATCC 15692 / DSM 22644 / CIP 104116 / JCM14847 / LMG 12228 / 1C / PRS 101 / PAO1)); assay: Inhibition of MexXY/OPRM in Pseudomonas aeruginosa C93 assessed as reduction in bacterial resistance to tobramycin by measuring fold reduction in tobramycin MIC at 80 ug/ml incubated for 24 to 48 hrs by broth microdilution method; procedure, shortened: as §3
[23] = biological target: T1, MexXY/OprM (Pseudomonas aeruginosa (strain ATCC 15692 / DSM 22644 / CIP 104116 / JCM14847 / LMG 12228 / 1C / PRS 101 / PAO1)); assay: Inhibition of MexXY/OPRM in Pseudomonas aeruginosa C95 assessed as reduction in bacterial resistance to tobramycin by measuring fold reduction in tobramycin MIC at 80 ug/ml incubated for 24 to 48 hrs by broth microdilution method; procedure, shortened: as §3
[24] = biological target: T1, MexXY/OprM (Pseudomonas aeruginosa (strain ATCC 15692 / DSM 22644 / CIP 104116 / JCM14847 / LMG 12228 / 1C / PRS 101 / PAO1)); assay: Inhibition of MexXY/OPRM in Pseudomonas aeruginosa C104 assessed as reduction in bacterial resistance to tobramycin by measuring fold reduction in tobramycin MIC at 80 ug/ml incubated for 24 to 48 hrs by broth microdilution method

COc1ccc2cc3[n+](cc2c1OC)CCc1cc2c(cc1-3)OCO2 [BERBERINE]
MIC [1]: 8 µg/mL | MIC [2]: 16 µg/mL | MIC [3]: 32 µg/mL | MIC [4]: 16 µg/mL | MIC [5]: 8 µg/mL | MIC [6]: 8 µg/mL | MIC [7]: 8 µg/mL | MIC [8]: 16 µg/mL | inhibition [9]: inactive | inhibition [10]: inactive | inhibition [11]: inactive | inhibition [12]: inactive | inhibition [13]: inactive | inhibition [14]: inactive | inhibition [15]: inactive | inhibition [16]: inactive | inhibition [17]: inactive | inhibition [18]: inactive | fold change (FC) [19]: > 2 | fold change (FC) [20]: > 2 | fold change (FC) [21]: > 2 | fold change (FC) [22]: > 2 | fold change (FC) [23]: > 2 | fold change (FC) [24]: > 2
